Laboratory results from ChEMBL document CHEMBL1123946, “Cholecystokinin antagonists. Synthesis and biological evaluation of 4-substituted 4H-[1,2,4]triazolo[4,3-a][1,4]benzodiazepines” (J Med Chem, 1988).

Tests used:
[1] = Displacement of [125I]CCK from Cholecystokinin receptor of guinea pig brain; parameters: species or system Cavia porcellus
Summary of the method: (§1)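 Membrane binding: [125I]-CCK-33 to rat pancreas and guinea pig cortex, and [125I]gastrin to guinea pig gastric glands. Values are the means of triplicate determinations.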

[2] = molecular target: T1, Cholecystokinin receptor type A (Rattus norvegicus, UniProt P30551); test: Displacement of [125I]CCK from Cholecystokinin receptor of rat pancreas; summary of the method: as §1
T1 sequence (P30551 whole entry): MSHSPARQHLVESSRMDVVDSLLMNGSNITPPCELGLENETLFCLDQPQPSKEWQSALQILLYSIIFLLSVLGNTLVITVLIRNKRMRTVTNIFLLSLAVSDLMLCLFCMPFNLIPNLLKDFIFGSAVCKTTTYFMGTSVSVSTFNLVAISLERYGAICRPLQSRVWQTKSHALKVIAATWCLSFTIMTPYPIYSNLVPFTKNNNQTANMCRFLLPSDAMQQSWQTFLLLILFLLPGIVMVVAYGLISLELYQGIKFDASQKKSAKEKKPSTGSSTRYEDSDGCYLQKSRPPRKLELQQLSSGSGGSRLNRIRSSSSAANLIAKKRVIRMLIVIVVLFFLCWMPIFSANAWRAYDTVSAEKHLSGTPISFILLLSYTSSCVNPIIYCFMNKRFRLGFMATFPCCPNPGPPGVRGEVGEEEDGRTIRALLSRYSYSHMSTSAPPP

[3] = Displacement of [125I]gastrin from guinea pig gastric glands
Mus musculus [4] = test: Effective dose for antagonism of CCK-8 inhibition of gastric emptying, 5 hr after oral administration; type: functional; settings: Stomach
Summary of the method: (§2)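 Mice were dosed orally in 0.5% methylcellulose vehicle (N ≥ 10/dose), 1 h, 4 h or 5 h before CCK-8 (80 μg/kg, sc). CCK-8 was given 5 min before a charcoal meal, and gastric emptying was then scored. ED50 is the dose protecting 50% of mice, from regression over at least three dose levels.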

Mus musculus [5] = test: Effective dose for antagonism of CCK-8 inhibition of gastric emptying, 1 hr after oral administration; type: functional; settings: Stomach; summary of the method: as §2
Mus musculus [6] = test: Effective dose for antagonism of CCK-8 inhibition of gastric emptying, 4 hr after oral administration; type: functional; settings: Stomach; summary of the method: as §2

In the case of `Fc1ccccc1C1=N[C@H](Cc2c[nH]c3ccccc23)c2nncn2-c2ccccc21`, the IC50 [1] is reported as about 100 µM.

`Cc1nnc2n1-c1ccccc1C(c1ccccc1)=NC2NC(=O)Nc1ccc(Cl)cc1` (stereo not drawn) gave an IC50 [1] of 0.12 µM.

Work on `Cc1nnc2n1-c1ccc(Cl)cc1C(c1ccccc1Cl)=NC2` [TRIAZOLAM] yielded an IC50 [2] of 39 µM and an IC50 [1] of over 100 µM.

For `Fc1ccccc1C1=N[C@H](Cc2c[nH]c3ccccc23)c2nnc(C(Cl)(Cl)Cl)n2-c2ccccc21`, the IC50 [1] was over 100 µM.

With `O=C(Nc1ccc(Cl)cc1)NC1N=C(c2ccccc2)c2ccccc2-n2cnnc21` (stereo not drawn) the IC50 [1] was 0.48 µM.

For `CN(C)Cc1nnc2n1-c1ccccc1C(c1ccccc1F)=N[C@@H]2Cc1c[nH]c2ccccc12`, the IC50 [1] was about 100 µM.

With `O=C(NC1N=C(c2ccccc2F)c2ccccc2-n2cnnc21)OCc1ccccc1` (stereo not drawn) the IC50 [1] was 8 µM.

`Cc1nnc2n1-c1ccc(Cl)cc1C(c1ccccc1)=NC2` [ALPRAZOLAM] showed an IC50 [2] of 64 µM and an IC50 [1] of over 100 µM.

Work on `Cc1nnc2n1-c1ccccc1C(c1ccccc1F)=N[C@@H]2Cc1c[nH]c2ccccc12` yielded an IC50 [3] of 12 µM, an ED50 (Mus musculus [4]) of 200 mg/kg and an ED50 (Mus musculus [5]) of 76 mg/kg. It also gave an IC50 [1] of 39 µM.

Molecule `Cc1nnc2n1-c1ccccc1C(c1ccccc1F)=NC2NC(=O)c1cc2ccccc2[nH]1` (stereo not drawn) has an ED50 (Mus musculus [5]) of 0.05 mg/kg, an IC50 [2] of 0.0002 µM and an IC50 [1] of 0.008 µM. The ED50 (Mus musculus [6]) was 0.13 mg/kg.

Work on `O=C(NC1N=C(c2ccccc2F)c2ccccc2-n2cnnc21)c1ccc(Cl)cc1` (stereo not drawn) yielded an ED50 (Mus musculus [5]) of 0.12 mg/kg and an IC50 [1] of 9.3 µM.

`O=C(NC1N=C(c2ccccc2)c2ccccc2-n2cnnc21)OCc1ccccc1` (stereo not drawn) showed an IC50 [2] of 0.1 µM and an IC50 [1] of 7.7 µM.

`Fc1ccccc1C1=N[C@H](Cc2c[nH]c3ccccc23)c2nnc(-c3ccccc3)n2-c2ccccc21` gave an IC50 [1] of about 100 µM.

`CN1C(=O)[C@@H](NC(=O)c2cc3ccccc3[nH]2)N=C(c2ccccc2)c2ccccc21` [DEVAZEPIDE] gave an ED50 (Mus musculus [4]) of 0.06 mg/kg and an ED50 (Mus musculus [5]) of 0.04 mg/kg.

Molecule `O=C(NC1N=C(c2ccccc2F)c2ccccc2-n2cnnc21)c1cc2ccccc2[nH]1` (stereo not drawn) has an ED50 (Mus musculus [4]) of 0.12 mg/kg, an ED50 (Mus musculus [5]) of 0.02 mg/kg and an IC50 [1] of 0.053 µM.
